Experiments:
Tubulin = experiment: Inhibition of tubulin polymerization (unknown origin) incubated for 15 mins followed by GTP addition and measured for 20 mins by spectrophotometry; format: protein-complex assay, Homo sapiens
In short: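 Tubulin assembly assay with tubulin at 10 µM. IC50 for inhibition of polymerization; run in duplicate or triplicate.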

MCF7 = experiment: Cytotoxicity against human MCF7 cells assessed as reduction in cell growth incubated for 96 hrs by MTT assay; format: functional, cell-based; settings: MCF7, 96 h
In short: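 Growth inhibition of human breast carcinoma cells, reported as IC50; run in duplicate or triplicate.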

Tubulin (Homo sapiens) = Tubulin (Homo sapiens) (UniProt P68371+Q9H4B7+P0DPH7+P68366+Q13509+Q71U36+P04350+Q3ZCM7+P07437+P68363+Q9BQE3+Q6PEY2+Q13885+Q9BVA1+Q9BUF5); experiment: Inhibition of [3H]colchicine binding to tubulin (unknown origin) at 5 uM incubated for 10 mins by DEAE-cellulose filter method relative to control; format: protein-complex assay

COc1cc(C(=O)c2cn(-c3ccccc3)cc2-c2ccc([N+](=O)[O-])cc2)cc(OC)c1OC
IC50 (Tubulin): > 20000 nM | IC50 (MCF7): 590 nM

COc1cc(C(=O)c2cn(-c3ccc(C)cc3)cc2-c2cccc([N+](=O)[O-])c2)cc(OC)c1OC
IC50 (Tubulin): 710 nM | IC50 (MCF7): 210 nM | inhibition (Tubulin (Homo sapiens)): 36%

COc1cc(C(=O)c2cn(-c3ccccc3)cc2-c2ccccc2Cl)cc(OC)c1OC
IC50 (Tubulin): 630 nM | IC50 (MCF7): 76 nM | inhibition (Tubulin (Homo sapiens)): 50%

COc1cc(C(=O)c2cn(-c3ccc(N)cc3)cc2-c2cccc([N+](=O)[O-])c2)cc(OC)c1OC
IC50 (Tubulin): 3800 nM | IC50 (MCF7): 260 nM | inhibition (Tubulin (Homo sapiens)): 18%

COc1cc(C(=O)c2cn(-c3ccccc3[N+](=O)[O-])cc2-c2ccccc2)cc(OC)c1OC
IC50 (Tubulin): > 20000 nM | IC50 (MCF7): 5000 nM

COc1cc(C(=O)c2cn(-c3ccc(C)cc3)cc2-c2ccc([N+](=O)[O-])cc2)cc(OC)c1OC
IC50 (Tubulin): 650 nM | IC50 (MCF7): 200 nM | inhibition (Tubulin (Homo sapiens)): 34%

COc1cccc(-n2cc(C(=O)c3cc(OC)c(OC)c(OC)c3)c(-c3ccccc3)c2)c1
IC50 (Tubulin): 1600 nM | IC50 (MCF7): 500 nM | inhibition (Tubulin (Homo sapiens)): 25%

COc1cc(C(=O)c2cn(-c3ccc(C)cc3)cc2-c2ccccc2F)cc(OC)c1OC
IC50 (Tubulin): 780 nM | IC50 (MCF7): 44 nM | inhibition (Tubulin (Homo sapiens)): 80%

COc1cc(C(=O)c2cn(-c3cccc([N+](=O)[O-])c3)cc2-c2ccccc2)cc(OC)c1OC
IC50 (Tubulin): > 20000 nM | IC50 (MCF7): 550 nM | inhibition (Tubulin (Homo sapiens)): 12%

COc1cc(C(=O)c2cn(-c3cccc(C)c3)cc2-c2ccc([N+](=O)[O-])cc2)cc(OC)c1OC
IC50 (Tubulin): > 20000 nM | IC50 (MCF7): 780 nM | inhibition (Tubulin (Homo sapiens)): 10%

COc1cc(C(=O)c2cn(-c3ccc(N)cc3)cc2-c2ccccc2F)cc(OC)c1OC
IC50 (Tubulin): 590 nM | IC50 (MCF7): 28 nM | inhibition (Tubulin (Homo sapiens)): 79%

COc1cc(C(=O)c2cn(-c3ccc(F)cc3)cc2-c2ccccc2[N+](=O)[O-])cc(OC)c1OC
IC50 (Tubulin): 680 nM | IC50 (MCF7): 38 nM | inhibition (Tubulin (Homo sapiens)): 46%

COc1cc(C(=O)c2cn(-c3ccc(F)cc3)cc2-c2ccccc2Cl)cc(OC)c1OC
IC50 (Tubulin): 510 nM | IC50 (MCF7): 83 nM | inhibition (Tubulin (Homo sapiens)): 65%

COc1cc(C(=O)c2cn(-c3ccccc3)cc2-c2cccc([N+](=O)[O-])c2)cc(OC)c1OC
IC50 (Tubulin): 940 nM | IC50 (MCF7): 50 nM | inhibition (Tubulin (Homo sapiens)): 12%

COc1ccc(Br)cc1-c1cn(-c2ccccc2)cc1C(=O)c1cc(OC)c(OC)c(OC)c1
IC50 (Tubulin): > 20000 nM | IC50 (MCF7): 2200 nM

COc1cc(C(=O)c2cn(-c3ccc(C)cc3)cc2-c2ccccc2[N+](=O)[O-])cc(OC)c1OC
IC50 (Tubulin): 610 nM | IC50 (MCF7): 65 nM | inhibition (Tubulin (Homo sapiens)): 71%

COc1ccc(-c2cn(-c3ccccc3)cc2C(=O)c2cc(OC)c(OC)c(OC)c2)cc1
IC50 (Tubulin): 480 nM | IC50 (MCF7): 70 nM | inhibition (Tubulin (Homo sapiens)): 42%

COc1cc(C(=O)c2cn(-c3ccc(C)cc3)cc2-c2ccc(N)cc2)cc(OC)c1OC
IC50 (Tubulin): 360 nM | IC50 (MCF7): 6 nM | inhibition (Tubulin (Homo sapiens)): 95%

COc1cccc(-c2cn(-c3ccccc3)cc2C(=O)c2cc(OC)c(OC)c(OC)c2)c1
IC50 (Tubulin): 450 nM | IC50 (MCF7): 180 nM | inhibition (Tubulin (Homo sapiens)): 27%

COc1cc(C(=O)c2cn(-c3cccc(C)c3)cc2-c2cccc([N+](=O)[O-])c2)cc(OC)c1OC
IC50 (Tubulin): > 20000 nM | IC50 (MCF7): 880 nM | inhibition (Tubulin (Homo sapiens)): 4.2%

COc1cc(C(=O)c2cn(-c3ccc(C)cc3)cc2-c2cccc(N)c2)cc(OC)c1OC
IC50 (Tubulin): 420 nM | IC50 (MCF7): 53 nM | inhibition (Tubulin (Homo sapiens)): 88%

COc1cc(C(=O)c2cn(-c3ccc(Cl)cc3)cc2-c2ccccc2)cc(OC)c1OC
IC50 (Tubulin): 1700 nM | IC50 (MCF7): 140 nM | inhibition (Tubulin (Homo sapiens)): 42%

COc1cc(C(=O)c2cn(-c3ccccc3)cc2-c2ccccc2Br)cc(OC)c1OC
IC50 (Tubulin): 670 nM | IC50 (MCF7): 190 nM | inhibition (Tubulin (Homo sapiens)): 39%

COc1cc(C(=O)c2cn(-c3ccc(F)cc3)cc2-c2ccccc2F)cc(OC)c1OC
IC50 (Tubulin): 660 nM | IC50 (MCF7): 39 nM | inhibition (Tubulin (Homo sapiens)): 68%

COc1cc(C(=O)c2cn(-c3ccc(N)cc3)cc2-c2ccc([N+](=O)[O-])cc2)cc(OC)c1OC
IC50 (Tubulin): 1800 nM | IC50 (MCF7): 260 nM | inhibition (Tubulin (Homo sapiens)): 23%

COc1cc(C(=O)c2cn(-c3ccc(N)cc3)cc2-c2cccc(N)c2)cc(OC)c1OC
IC50 (Tubulin): 870 nM | IC50 (MCF7): 78 nM | inhibition (Tubulin (Homo sapiens)): 59%

COc1ccccc1-c1cn(-c2ccccc2)cc1C(=O)c1cc(OC)c(OC)c(OC)c1
IC50 (Tubulin): 550 nM | IC50 (MCF7): 190 nM | inhibition (Tubulin (Homo sapiens)): 31%

COc1cc(C(=O)c2cn(-c3cccc(Cl)c3)cc2-c2ccccc2)cc(OC)c1OC
IC50 (Tubulin): 2100 nM | IC50 (MCF7): 150 nM | inhibition (Tubulin (Homo sapiens)): 37%

COc1cc(C(=O)c2cn(-c3ccc(C)cc3)cc2-c2ccccc2Cl)cc(OC)c1OC
IC50 (Tubulin): 480 nM | IC50 (MCF7): 180 nM | inhibition (Tubulin (Homo sapiens)): 70%

COc1cc(C(=O)c2cn(-c3ccccc3)cc2-c2ccc(N)cc2)cc(OC)c1OC
IC50 (Tubulin): 1200 nM | IC50 (MCF7): 9 nM

COc1cc(C(=O)c2cn(-c3ccccc3C)cc2-c2ccccc2)cc(OC)c1OC
IC50 (Tubulin): > 20000 nM | IC50 (MCF7): 2200 nM
